{"source": "ChEMBL document CHEMBL4229344", "about": "(Eur J Med Chem, 2018)", "key": {"[1]": {"biological_target": "Mitogen-activated protein kinase kinase kinase 6 (Homo sapiens) (UniProt O95382)", "assay": "Binding affinity to wild-type human partial length ASK2 (M278 to R972 residues) expressed in mammalian expression system assessed as residual binding level at 1 uM by Kinomescan method relative to control", "how_it_was_run": "(§1)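 Single-concentration KINOMEscan (DiscoverX) binding screen at 1 μM against a panel of 468 purified kinases and mutants. The read-out is binding relative to control.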"}, "[2]": {"biological_target": "Tyrosine-protein kinase Blk (Homo sapiens) (UniProt P51451)", "assay": "Binding affinity to wild-type human partial length BLK (G211 to L503 residues) expressed in bacterial expression system assessed as residual binding level at 1 uM by Kinomescan method relative to control", "how_it_was_run": "as §1"}, "[3]": {"biological_target": "Protein-tyrosine kinase 6 (Homo sapiens) (UniProt Q13882)", "sequence (Q13882 whole entry, looked up, the tested form may be a part)": "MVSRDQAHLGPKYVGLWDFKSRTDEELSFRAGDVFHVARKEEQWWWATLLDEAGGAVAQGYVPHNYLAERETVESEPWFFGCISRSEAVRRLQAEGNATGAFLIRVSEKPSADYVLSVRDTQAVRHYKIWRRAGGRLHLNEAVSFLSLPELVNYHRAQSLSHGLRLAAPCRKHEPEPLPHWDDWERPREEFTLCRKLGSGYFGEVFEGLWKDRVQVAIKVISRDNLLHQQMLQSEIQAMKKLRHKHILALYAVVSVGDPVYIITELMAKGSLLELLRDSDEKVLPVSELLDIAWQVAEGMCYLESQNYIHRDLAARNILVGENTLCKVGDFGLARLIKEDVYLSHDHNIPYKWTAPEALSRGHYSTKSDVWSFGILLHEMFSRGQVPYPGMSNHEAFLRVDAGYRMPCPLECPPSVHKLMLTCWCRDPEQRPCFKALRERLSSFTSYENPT", "assay": "Binding affinity to wild-type human partial length BRK (L166 to T451 residues) expressed in bacterial expression system assessed as residual binding level at 1 uM by Kinomescan method relative to control", "how_it_was_run": "as §1"}, "[4]": {"biological_target": "Calcium/calmodulin-dependent protein kinase type II subunit gamma (Homo sapiens) (UniProt Q13555)", "sequence (Q13555 whole entry, the tested form may be a part)": "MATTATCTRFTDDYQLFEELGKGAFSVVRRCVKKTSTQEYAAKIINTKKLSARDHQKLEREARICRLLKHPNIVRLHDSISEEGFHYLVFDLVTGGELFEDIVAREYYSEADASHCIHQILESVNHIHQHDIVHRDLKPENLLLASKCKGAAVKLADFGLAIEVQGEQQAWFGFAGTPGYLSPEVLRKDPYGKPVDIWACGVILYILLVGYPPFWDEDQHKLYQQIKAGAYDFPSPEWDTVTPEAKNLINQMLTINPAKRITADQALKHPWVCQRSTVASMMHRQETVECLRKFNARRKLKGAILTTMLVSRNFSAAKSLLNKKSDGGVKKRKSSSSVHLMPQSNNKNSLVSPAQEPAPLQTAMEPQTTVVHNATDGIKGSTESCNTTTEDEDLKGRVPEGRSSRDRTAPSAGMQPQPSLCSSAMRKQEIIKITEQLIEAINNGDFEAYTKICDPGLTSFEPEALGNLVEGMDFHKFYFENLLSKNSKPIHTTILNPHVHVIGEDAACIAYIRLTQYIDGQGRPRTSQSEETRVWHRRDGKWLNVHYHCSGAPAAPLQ", "assay": "Binding affinity to wild-type human partial length CAMK2G (R9 to A303 residues) expressed in bacterial expression system assessed as residual binding level at 1 uM by Kinomescan method relative to control"}, "[5]": {"biological_target": "Cyclin-dependent kinase 19 (Homo sapiens) (UniProt Q9BWU1)", "assay": "Binding affinity to wild-type human partial length CDK11 (M1 to N360 residues) expressed in bacterial expression system assessed as residual binding level at 1 uM by Kinomescan method relative to control", "how_it_was_run": "(§2)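 Kinome-wide competition binding screen against a panel of 468 purified kinases/mutants, with the test compound at a single concentration of 1 μM. Read-out is the relative binding activity of each kinase in the presence of compound.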"}, "[6]": {"biological_target": "Receptor tyrosine-protein kinase erbB-4 (Homo sapiens) (UniProt Q15303)", "assay": "Binding affinity to wild-type human partial length ERBB4 (L690 to K994 residues) expressed in bacterial expression system assessed as residual binding level at 1 uM by Kinomescan method relative to control"}, "[7]": {"biological_target": "Focal adhesion kinase 1 (Homo sapiens) (UniProt Q05397)", "assay": "Binding affinity to wild-type human partial length FAK (D402 to R696 residues) expressed in bacterial expression system assessed as residual binding level at 1 uM by Kinomescan method relative to control"}, "[8]": {"biological_target": "Vascular endothelial growth factor receptor 3 (Homo sapiens) (UniProt P35916)", "assay": "Binding affinity to wild-type human partial length FLT4 (E821 to E1196 residues) expressed in bacterial expression system assessed as residual binding level at 1 uM by Kinomescan method relative to control"}, "[9]": {"biological_target": "Homeodomain-interacting protein kinase 1 (Homo sapiens) (UniProt Q86Z02)", "assay": "Binding affinity to wild-type human partial length HIPK1 (M146 to I555 residues) expressed in mammalian expression system assessed as residual binding level at 1 uM by Kinomescan method relative to control", "how_it_was_run": "as §2"}, "[10]": {"test_system": "Mast/stem cell growth factor receptor Kit (Homo sapiens), P10721 [V559D]", "assay": "Binding affinity to human partial length KIT V559D mutant (Y545 to D952 residues) expressed in bacterial expression system assessed as residual binding level at 1 uM by Kinomescan method relative to control", "how_it_was_run": "(§3)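 Kinome-wide single-concentration binding screen (KINOMEscan) at 1 μM against a panel of 468 purified kinases and mutants. Read-out is relative binding of each kinase compared with control. Selectivity across the panel was summarised as an S(10) score.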"}, "[11]": {"biological_target": "Serine/threonine-protein kinase MAK (Homo sapiens) (UniProt P20794)", "assay": "Binding affinity to wild-type human partial length MAK (M1 to P314 residues) expressed in bacterial expression system assessed as residual binding level at 1 uM by Kinomescan method relative to control", "how_it_was_run": "as §2"}, "[12]": {"test_system": "Phosphatidylinositol 4,5-bisphosphate 3-kinase catalytic subunit alpha isoform (Homo sapiens), P42336 [E545K]", "sequence (P42336 whole entry E545K, the tested form may be a part, canonical isoform)": "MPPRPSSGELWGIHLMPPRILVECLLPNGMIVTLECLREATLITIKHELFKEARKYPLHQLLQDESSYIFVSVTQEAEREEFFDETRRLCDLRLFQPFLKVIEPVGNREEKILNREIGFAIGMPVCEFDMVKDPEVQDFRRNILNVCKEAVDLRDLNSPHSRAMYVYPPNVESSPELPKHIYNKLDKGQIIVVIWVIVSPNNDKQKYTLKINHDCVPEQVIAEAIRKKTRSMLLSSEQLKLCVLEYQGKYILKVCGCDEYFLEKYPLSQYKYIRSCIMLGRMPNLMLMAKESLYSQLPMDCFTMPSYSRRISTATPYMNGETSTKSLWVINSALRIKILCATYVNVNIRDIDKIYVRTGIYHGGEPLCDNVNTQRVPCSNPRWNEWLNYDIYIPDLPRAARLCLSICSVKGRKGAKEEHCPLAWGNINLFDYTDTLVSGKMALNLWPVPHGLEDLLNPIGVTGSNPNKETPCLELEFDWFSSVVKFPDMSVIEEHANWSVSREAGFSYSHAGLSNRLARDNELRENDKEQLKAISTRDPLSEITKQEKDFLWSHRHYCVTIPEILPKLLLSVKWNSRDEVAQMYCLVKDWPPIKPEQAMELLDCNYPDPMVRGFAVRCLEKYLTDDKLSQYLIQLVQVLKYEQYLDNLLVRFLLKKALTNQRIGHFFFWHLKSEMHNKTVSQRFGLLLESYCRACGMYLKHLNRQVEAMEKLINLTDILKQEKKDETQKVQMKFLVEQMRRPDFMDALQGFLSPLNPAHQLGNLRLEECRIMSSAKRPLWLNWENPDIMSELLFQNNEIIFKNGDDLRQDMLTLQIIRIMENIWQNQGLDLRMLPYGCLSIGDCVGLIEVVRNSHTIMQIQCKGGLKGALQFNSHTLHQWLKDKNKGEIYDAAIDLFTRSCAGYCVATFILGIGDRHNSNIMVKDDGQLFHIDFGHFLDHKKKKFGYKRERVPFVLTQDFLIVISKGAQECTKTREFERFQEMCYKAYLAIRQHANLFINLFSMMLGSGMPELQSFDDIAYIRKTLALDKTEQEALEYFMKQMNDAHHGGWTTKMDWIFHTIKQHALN", "assay": "Binding affinity to human partial length PIK3CA E545K mutant (R108 to N1068 residues) expressed in mammalian expression system assessed as residual binding level at 1 uM by Kinomescan method relative to control", "how_it_was_run": "as §3"}, "[13]": {"biological_target": "Membrane-associated tyrosine- and threonine-specific cdc2-inhibitory kinase (Homo sapiens) (UniProt Q99640)", "sequence (Q99640 whole entry, the tested form may be a part)": "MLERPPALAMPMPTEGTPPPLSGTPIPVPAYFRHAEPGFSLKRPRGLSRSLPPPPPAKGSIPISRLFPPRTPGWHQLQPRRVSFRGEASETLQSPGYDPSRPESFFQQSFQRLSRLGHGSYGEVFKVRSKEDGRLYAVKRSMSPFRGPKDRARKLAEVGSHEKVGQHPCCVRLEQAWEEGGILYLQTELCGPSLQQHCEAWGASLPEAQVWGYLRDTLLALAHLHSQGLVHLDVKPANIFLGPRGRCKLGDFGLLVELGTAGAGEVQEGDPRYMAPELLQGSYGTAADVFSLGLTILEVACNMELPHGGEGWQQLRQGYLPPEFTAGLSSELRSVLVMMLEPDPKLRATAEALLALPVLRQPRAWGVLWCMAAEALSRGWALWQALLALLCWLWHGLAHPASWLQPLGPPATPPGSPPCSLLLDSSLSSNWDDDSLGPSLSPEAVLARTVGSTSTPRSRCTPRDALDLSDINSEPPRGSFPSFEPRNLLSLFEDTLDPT", "assay": "Binding affinity to wild-type human partial length PKMYT1 (A88 to G366 residues) expressed in bacterial expression system assessed as residual binding level at 1 uM by Kinomescan method relative to control", "how_it_was_run": "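KINOMEscan competition binding against a panel of 468 purified kinases/mutants, compound tested at 1 μM; readout is relative binding activity versus control.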"}, "[14]": {"test_system": "Proto-oncogene tyrosine-protein kinase receptor Ret (Homo sapiens), P07949 [M918T]", "sequence (P07949 whole entry M918T, the tested form may be a part)": "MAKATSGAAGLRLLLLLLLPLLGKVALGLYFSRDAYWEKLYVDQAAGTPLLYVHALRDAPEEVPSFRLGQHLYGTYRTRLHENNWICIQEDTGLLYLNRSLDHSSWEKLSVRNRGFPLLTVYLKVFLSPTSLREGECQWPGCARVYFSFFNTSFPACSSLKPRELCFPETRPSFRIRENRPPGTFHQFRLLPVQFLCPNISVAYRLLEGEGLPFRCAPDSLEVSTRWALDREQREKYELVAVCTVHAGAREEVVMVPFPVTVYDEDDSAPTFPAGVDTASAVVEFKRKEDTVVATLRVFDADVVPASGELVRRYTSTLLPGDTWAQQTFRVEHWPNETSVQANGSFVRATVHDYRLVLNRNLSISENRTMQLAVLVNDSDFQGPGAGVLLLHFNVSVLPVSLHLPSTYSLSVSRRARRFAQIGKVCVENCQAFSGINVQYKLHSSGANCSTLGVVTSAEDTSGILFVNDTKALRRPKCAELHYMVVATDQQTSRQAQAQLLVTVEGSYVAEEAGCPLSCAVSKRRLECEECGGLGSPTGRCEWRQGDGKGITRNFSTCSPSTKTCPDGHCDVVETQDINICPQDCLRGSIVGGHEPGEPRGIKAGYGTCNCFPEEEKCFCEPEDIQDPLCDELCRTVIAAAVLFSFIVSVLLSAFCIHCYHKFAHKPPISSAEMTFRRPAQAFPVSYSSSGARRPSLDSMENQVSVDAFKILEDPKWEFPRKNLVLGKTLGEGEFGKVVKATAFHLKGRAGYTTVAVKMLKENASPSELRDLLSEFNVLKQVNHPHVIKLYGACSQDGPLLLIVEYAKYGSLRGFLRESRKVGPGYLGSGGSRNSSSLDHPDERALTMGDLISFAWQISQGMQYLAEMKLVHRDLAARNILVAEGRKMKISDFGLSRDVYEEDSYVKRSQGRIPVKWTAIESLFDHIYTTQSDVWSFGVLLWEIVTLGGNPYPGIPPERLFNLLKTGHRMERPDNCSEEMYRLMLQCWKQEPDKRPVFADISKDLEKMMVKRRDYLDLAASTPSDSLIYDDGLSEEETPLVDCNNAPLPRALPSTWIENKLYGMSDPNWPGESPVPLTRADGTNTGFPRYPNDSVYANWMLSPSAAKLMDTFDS", "assay": "Binding affinity to human partial length RET M918T mutant (E713 to D1014 residues) expressed in bacterial expression system assessed as residual binding level at 1 uM by Kinomescan method relative to control", "how_it_was_run": "as §3"}, "[15]": {"test_system": "Proto-oncogene tyrosine-protein kinase receptor Ret (Homo sapiens), P07949 [V804L]", "sequence (P07949 whole entry V804L, the tested form may be a part)": "as the sequence (P07949 whole entry M918T, the tested form may be a part) above, with V804L, T918M counted along it", "assay": "Binding affinity to human partial length RET V804L mutant (E713 to D1014 residues) expressed in bacterial expression system assessed as residual binding level at 1 uM by Kinomescan method relative to control", "how_it_was_run": "as §3"}, "[16]": {"biological_target": "Ribosomal protein S6 kinase alpha-2 (Homo sapiens) (UniProt Q15349)", "assay": "Binding affinity to wild-type human partial length N-terminal RSK3 kinase domain 1 (M1 to Q385 residues) expressed in bacterial expression system assessed as residual binding level at 1 uM by Kinomescan method relative to control"}, "[17]": {"biological_target": "Serine/threonine-protein kinase VRK2 (Homo sapiens) (UniProt Q86Y07)", "assay": "Binding affinity to wild-type human partial length VRK2 (M1 to T336 residues) expressed in mammalian expression system assessed as residual binding level at 1 uM by Kinomescan method relative to control"}, "[18]": {"biological_target": "T1, Platelet-derived growth factor receptor alpha (Homo sapiens, UniProt P16234)", "T1 sequence (P16234 whole entry)": "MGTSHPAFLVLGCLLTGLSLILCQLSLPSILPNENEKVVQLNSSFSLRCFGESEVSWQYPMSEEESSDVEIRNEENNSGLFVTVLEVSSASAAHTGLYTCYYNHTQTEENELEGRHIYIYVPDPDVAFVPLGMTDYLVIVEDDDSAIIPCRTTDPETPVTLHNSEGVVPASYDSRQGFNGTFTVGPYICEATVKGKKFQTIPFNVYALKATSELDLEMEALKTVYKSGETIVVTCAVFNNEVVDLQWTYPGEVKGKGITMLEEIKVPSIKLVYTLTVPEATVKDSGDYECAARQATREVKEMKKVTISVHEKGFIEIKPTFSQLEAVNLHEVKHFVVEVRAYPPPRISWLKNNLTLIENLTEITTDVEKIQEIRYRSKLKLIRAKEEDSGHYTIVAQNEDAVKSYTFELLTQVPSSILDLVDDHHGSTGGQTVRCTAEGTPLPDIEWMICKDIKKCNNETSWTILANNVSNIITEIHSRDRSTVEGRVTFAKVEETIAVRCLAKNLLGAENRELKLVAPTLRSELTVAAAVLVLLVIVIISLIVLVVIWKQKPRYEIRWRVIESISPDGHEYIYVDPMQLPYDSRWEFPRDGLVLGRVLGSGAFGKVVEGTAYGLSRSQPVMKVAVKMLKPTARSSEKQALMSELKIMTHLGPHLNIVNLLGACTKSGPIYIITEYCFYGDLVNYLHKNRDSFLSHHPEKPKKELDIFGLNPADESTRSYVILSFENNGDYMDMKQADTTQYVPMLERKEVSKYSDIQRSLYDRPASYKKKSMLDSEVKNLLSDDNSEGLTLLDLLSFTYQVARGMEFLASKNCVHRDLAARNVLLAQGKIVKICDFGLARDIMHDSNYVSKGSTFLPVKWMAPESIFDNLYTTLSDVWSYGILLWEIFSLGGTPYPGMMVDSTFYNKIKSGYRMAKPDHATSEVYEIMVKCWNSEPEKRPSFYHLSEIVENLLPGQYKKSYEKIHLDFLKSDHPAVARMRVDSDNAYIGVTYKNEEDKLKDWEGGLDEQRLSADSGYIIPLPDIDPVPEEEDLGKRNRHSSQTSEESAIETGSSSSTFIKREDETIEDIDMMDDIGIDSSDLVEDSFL", "assay": "Inhibition of PDGFRalpha (unknown origin) using poly(4:1 Glu,Tyr) peptide as substrate preincubated for 1 hr followed by addition of ATP and measured after 30 mins by ADP-Glo bioluminescence assay"}, "[19]": {"species_on_record": "Homo sapiens", "assay": "Selectivity index, ratio of GI50 for TEL-fused PDGFRbeta (unknown origin) expressed in mouse BA/F3 cells to GI50 for TEL-fused PDGFRalpha (unknown origin) expressed in mouse BA/F3 cells", "format": "cell-based", "how_it_was_run": "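Parental BaF3 or IL-3-independent TEL-kinase BaF3 lines, made by retroviral infection and puromycin selection, grown in RPMI 1640 with 10% FBS. Cells seeded at 1–3 × 10^4 cells/mL with serial compound concentrations for 72 h. Viability read by CellTiter-Glo luminescence or CCK-8 absorbance at 450/655 nm and normalised to DMSO. GI50 obtained by triplicate testing with linear regression. Selectivity is the ratio of the two GI50 values.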"}, "[20]": {"biological_target": "T1, Platelet-derived growth factor receptor alpha", "assay": "Inhibition of PDGF-induced PDGFRalpha autophosphorylation at Y1018 residue in human NCI-H1703 cells after 2 hrs in presence of PDGF-AA by Western blot analysis", "format": "cell-based"}, "[21]": {"biological_target": "Vascular endothelial growth factor receptor 2 (Homo sapiens) (UniProt P35968)"}}}
{"smiles": "Cc1ccc(NC(=O)c2ccc(CN(CCN(C)C)C(=O)c3cccnc3)cc2)cc1Nc1nccc(-c2cccnc2)n1", "values": [{"measurement": "Activity", "setting": "[1]", "result": 100, "unit": "%"}, {"measurement": "Activity", "setting": "[2]", "result": 95, "unit": "%"}, {"measurement": "Activity", "setting": "[3]", "result": 81, "unit": "%"}, {"measurement": "Activity", "setting": "[4]", "result": 93, "unit": "%"}, {"measurement": "Activity", "setting": "[5]", "result": 82, "unit": "%"}, {"measurement": "Activity", "setting": "[6]", "result": 85, "unit": "%"}, {"measurement": "Activity", "setting": "[7]", "result": 90, "unit": "%"}, {"measurement": "Activity", "setting": "[8]", "result": 100, "unit": "%"}, {"measurement": "Activity", "setting": "[9]", "result": 79, "unit": "%"}, {"measurement": "Activity", "setting": "[10]", "result": 0.8, "unit": "%"}, {"measurement": "Activity", "setting": "[11]", "result": 92, "unit": "%"}, {"measurement": "Activity", "setting": "[12]", "result": 87, "unit": "%"}, {"measurement": "Activity", "setting": "[13]", "result": 84, "unit": "%"}, {"measurement": "Activity", "setting": "[14]", "result": 85, "unit": "%"}, {"measurement": "Activity", "setting": "[15]", "result": 97, "unit": "%"}, {"measurement": "Activity", "setting": "[16]", "result": 94, "unit": "%"}, {"measurement": "Activity", "setting": "[17]", "result": 100, "unit": "%"}, {"measurement": "IC50", "setting": "[18]", "result": 132, "unit": "nM"}, {"measurement": "RatioGI50", "setting": "[19]", "result": 85}, {"measurement": "inhibition", "setting": "[20]", "result": "Dose-dependent effect"}, {"measurement": "GI50", "setting": "[21]", "result": "> 10", "unit": "µM"}]}
